Data published in ChEMBL document CHEMBL5344467, “Improving Activity of New Arylurea Agents against Multidrug-Resistant and Biofilm-Producing Staphylococcus epidermidis” (ACS Med Chem Lett, 2024).
Converted amounts (≈) assume the structure as drawn. The source made the active and inactive calls. No cut-off for these calls is given here.

Tests used:
[1] = Selectivity index, ratio of IC50 for cytotoxicity against rat H9c2 cells to MIC for antibacterial activity against multidrug resistant Staphylococcus epidermidis clinical isolates; format: toxicity, cell-based; conditions: read-out: Selectivity Index
How it was run: (§1)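 SI is IC50 divided by the mean MIC across clinical multidrug-resistant S. epidermidis isolates (81 strains). IC50 came from an MTT assay after 24 h treatment of H9c2 cardiomyocytes or BJ skin fibroblasts, n = 3. MIC was measured by broth microdilution.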

[2] = Selectivity index, ratio of IC50 for cytotoxicity against human BJ cells to MIC for antibacterial activity against multidrug resistant Staphylococcus epidermidis clinical isolates; format: toxicity, cell-based; conditions: read-out: Selectivity Index; how it was run: as §1
[3] = Selectivity index, ratio of IC50 for rat H9c2 cells to IC50 for human BJ cells; format: toxicity; conditions: H9c2 cells and BJ cells, read-out: Ratio IC50
[4] = tested on: Staphylococcus epidermidis; test: Antibiofilm activity against Staphylococcus epidermidis clinical isolates assessed as eradication of existing biofilms measured after 24 hrs by confocal laser scanning microscopy analysis; format: functional
[5] = tested on: Staphylococcus epidermidis; test: Antibiofilm activity against Staphylococcus epidermidis clinical isolates assessed as inhibition of biofilm formation measured after 24 hrs by confocal laser scanning microscopy analysis; format: functional
Cell membrane [6] = test: Induction of cell membrane permeability Staphylococcus epidermidis clinical isolate 23 assessed as residual polarized cells by Texas Red-H/FITC-H staining based flow cytometry (reference value: 69.6%); format: subcellular
How it was run: (§2)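 Membrane potential read by flow cytometry. Bacteria were stained with DiOC2, then exposed to the agent; red fluorescence marks polarized cells and green marks depolarized cells. CCCP served as the positive control and daptomycin as the depolarizing reference at 0.4 μg/mL. Test concentrations were 0.8, 1.6 and 3.125 μg/mL, with a 15 min exposure.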

Cell membrane [7] = test: Induction of cell membrane permeability Staphylococcus epidermidis clinical isolate 23 assessed as depolarized cells by Texas Red-H/FITC-H staining based flow cytometry (reference value: 2.7%); format: subcellular; how it was run: as §2
Acinetobacter baumannii = test: Antibacterial activity against Acinetobacter baumannii ATCC 19606 assessed as inhibition of bacterial growth by broth microdilution method; format: functional
Escherichia coli = test: Antibacterial activity against Escherichia coli ATCC 25922 assessed as inhibition of bacterial growth by broth microdilution method; format: functional
Pseudomonas aeruginosa = test: Antibacterial activity against Pseudomonas aeruginosa ATCC 27853 assessed as inhibition of bacterial growth by broth microdilution method; format: functional
Cell membrane [8] = test: Induction of cell membrane permeability Staphylococcus epidermidis clinical isolate 23 assessed as residual polarized cells at 0.4 ug/ml by Texas Red-H/FITC-H staining based flow cytometry (reference value: 69.6%); format: subcellular; conditions: dose 0.4 µg/ml; how it was run: as §2
Cell membrane [9] = test: Induction of cell membrane permeability Staphylococcus epidermidis clinical isolate 23 assessed as depolarized cells at 0.4 ug/ml by Texas Red-H/FITC-H staining based flow cytometry (reference value: 2.7%); format: subcellular; conditions: dose 0.4 µg/ml; how it was run: as §2
[10] = tested on: Staphylococcus epidermidis; test: Antibacterial activity against multidrug-resistant and biofilm producer Staphylococcus epidermidis ATCC 35984 assessed as inhibition of bacterial growth by broth microdilution method; format: functional
How it was run: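 Preliminary MIC screen by broth microdilution against three reference strains (methicillin-susceptible, multidrug-resistant/biofilm-producing S. epidermidis, and biofilm-producing S. aureus); MIC reported in μg/mL.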

[11] = tested on: Staphylococcus epidermidis; test: Antibiofilm activity against Staphylococcus epidermidis clinical isolate 25 assessed as inhibition of biofilm formation measured after 24 hrs by confocal laser scanning microscopy analysis; format: functional
How it was run: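 Clinical S. epidermidis strain no. 25 biofilm exposed to compound for 24 h, stained with FilmTracer SYPRO Ruby biofilm matrix stain, and imaged by confocal microscopy. Untreated compact biofilm served as control.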

[12] = tested on: Staphylococcus epidermidis; test: Bacteriostatic activity Staphylococcus epidermidis clinical isolate 44 at 0.4 to 25 ug/ml measured upto 1000 mins by broth microdilution method; format: functional, organism-based; conditions: dose 0.4-25 µg/ml
Cell membrane [13] = test: Induction of cell membrane permeability Staphylococcus epidermidis clinical isolate 23 assessed as residual polarized cells at 0.8 ug/ml by Texas Red-H/FITC-H staining based flow cytometry (reference value: 69.6%); format: subcellular; conditions: dose 0.8 µg/ml
How it was run: (§3)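 Clinical S. epidermidis no. 23 cells were first stained with DiOC2, then treated with compound. Membrane potential was read by flow cytometry within 15 min: red marks polarized cells, green marks depolarized cells. Controls were DiOC2-only cells (negative), CCCP (positive), and daptomycin at 0.4 μg/mL as a depolarizing reference.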

Cell membrane [14] = test: Induction of cell membrane permeability Staphylococcus epidermidis clinical isolate 23 assessed as depolarized cells at 0.8 ug/ml by Texas Red-H/FITC-H staining based flow cytometry (reference value: 2.7%); format: subcellular; conditions: dose 0.8 µg/ml; how it was run: as §3
Cell membrane [15] = test: Induction of cell membrane permeability Staphylococcus epidermidis clinical isolate 23 assessed as residual polarized cells at 1.6 ug/ml by Texas Red-H/FITC-H staining based flow cytometry (reference value: 69.6%); format: subcellular; conditions: dose 1.6 µg/ml
How it was run: (§4)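 Cells stained with DiOC2, then exposed to test agent (0.8, 1.6, 3.125 μg/mL tested); CCCP positive control, daptomycin 0.4 μg/mL reference depolarizer, DiOC2-only negative control. Membrane potential read by flow cytometry as red (polarized) versus green (depolarized) cell populations; depolarization assessed within 15 min.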

Cell membrane [16] = test: Induction of cell membrane permeability Staphylococcus epidermidis clinical isolate 23 assessed as depolarized cells at 1.6 ug/ml by Texas Red-H/FITC-H staining based flow cytometry (reference value: 2.7%); format: subcellular; conditions: dose 1.6 µg/ml; how it was run: as §4
Cell membrane [17] = test: Induction of cell membrane permeability Staphylococcus epidermidis clinical isolate 23 assessed as depolarized cells at 3.125 ug/ml by Texas Red-H/FITC-H staining based flow cytometry (reference value: 2.7%); format: subcellular; conditions: dose 3.125 µg/ml; how it was run: as §3

## O=S(=O)(NC1CCN(CCC(Oc2ccc(C(F)(F)F)cc2)c2cccs2)CC1)c1cccc(Cl)c1 (racemic)
[1]
  selectivity ratio: 2.8
[2]
  selectivity ratio: 1
[3]
  selectivity ratio: 2
[4]
  MBEC90: >=125 ug ml-1
[5]
  MBIC90: >=125 ug ml-1

## N#CC(C#N)=NNc1cccc(Cl)c1
Cell membrane [6]
  Activity: 0.1%
Cell membrane [7]
  Activity: 73.4%

## O=S(=O)(NC1CCN(CCC(Oc2ccc(C(F)(F)F)cc2)c2ccccc2)CC1)c1cccc(Cl)c1 (racemic)
[1]
  selectivity ratio: 0.7
[2]
  selectivity ratio: 0.4
[3]
  selectivity ratio: 2
[4]
  MBEC90: >=125 ug ml-1
[5]
  MBIC90: >=125 ug ml-1

## O=S(=O)(NC1CCN(CCC(Oc2cccc(C(F)(F)F)c2)c2ccccc2)CC1)c1cccc(Cl)c1 (racemic)
Acinetobacter baumannii
  MIC: ≥ 25 µg/mL
Escherichia coli
  MIC: ≥ 25 µg/mL
Pseudomonas aeruginosa
  MIC: ≥ 25 µg/mL

## CCCCCCCCCC(=O)N[C@@H](Cc1c[nH]c2ccccc12)C(=O)N[C@H](CC(N)=O)C(=O)N[C@@H](CC(=O)O)C(=O)N[C@@H]1C(=O)NCC(=O)N[C@@H](CCCN)C(=O)N[C@@H](CC(=O)O)C(=O)N[C@H](C)C(=O)N[C@@H](CC(=O)O)C(=O)NCC(=O)N[C@H](CO)C(=O)N[C@@H]([C@H](C)CC(=O)O)C(=O)N[C@@H](CC(=O)c2ccccc2N)C(=O)O[C@@H]1C
Cell membrane [8]
  Activity: 1.3%
Cell membrane [9]
  Activity: 7.2%

## O=S(=O)(NC1CCN(CCC(Oc2ccc(C(F)(F)F)cc2)c2cccs2)CC1)c1cccc(C(F)(F)F)c1 (racemic)
[10]
  MIC: 0.2 µg/mL (≈ 0.337 µM)

## O=S(=O)(NC1CCN(CCC(Oc2ccc(C(F)(F)F)cc2)c2cccs2)CC1)c1cccc(Br)c1 (racemic)
[10]
  MIC: 0.4 µg/mL (≈ 0.663 µM)

## O=C(Nc1cccc(Cl)c1)NC1CCN(CCC(Oc2ccc(C(F)(F)F)cc2)c2cccs2)CC1 (racemic)
[1]
  selectivity ratio: 15.3
[2]
  selectivity ratio: 7.5
Acinetobacter baumannii
  MIC: > 50 µg/mL
Escherichia coli
  MIC: > 50 µg/mL
Pseudomonas aeruginosa
  MIC: > 50 µg/mL
[3]
  selectivity ratio: 2
[11]
  MBIC: 7.8 µg/mL
[4]
  MBEC90: 31.25 µg/mL
[5]
  MBIC90: 31.25 µg/mL
[12]
  Activity: Active
Cell membrane [13]
  Activity: 43.5%
Cell membrane [14]
  Activity: 34.7%
Cell membrane [15]
  Activity: 1.9%
Cell membrane [16]
  Activity: 72.4%
Cell membrane [17]
  Activity: 55.2%

## CC(=O)NC[C@H]1CN(c2ccc(N3CCOCC3)c(F)c2)C(=O)O1 [LINEZOLID]
[1]
  selectivity ratio: 7.3
[4]
  MBEC90: 50 µg/mL
[5]
  MBIC90: 50 µg/mL
[12]
  Activity: Active
